In brackets after ≈: the same amount, converted by molar mass. Activity calls are given as the source filed them.

By solubility is commonly meant the concentration that dissolves in the medium under given conditions. Read a high solubility as much dissolved substance.

A short description of series [1]: Cytotoxicity against human THP-1 cells. In kind it is toxicity, cell-based.
Series [2] is described as follows: Intrinsic clearance in mouse liver microsomes. In kind it is ADME, Microsome. (Microsomes from liver hold many membrane-bound enzymes, among them those of drug oxidation.)
A short description of series [3]: Solubility of the compound in FaSSIF at pH 6.5 measured after 4 hrs by HPLC-UV analysis. The following applies: for solubility at 4 h: FaSSIF, pH 6.5. In kind it is physicochemical.
A short description of series [4]: Inhibition of chymotrypsin activity of proteasome beta5 subunit in Leishmania donovani amastigotes infected in human THP-1 cells incubated for 96 hrs by INMAC assay. The following applies: THP-1, 96 h, read-out: pEC50 (converted).
Another series has as its system THP-1. The following applies: Leishmania donovani, time 96.0 hrs.
Series [5] in a line: Metabolic stability of the compound in mouse plasma assessed as parent compound remaining measured after 3 hrs. In kind it is ADME, cell-free. The note with it: read-out: Stability.
A short description of series [6]: Time during which drug concentration exceeds EC90 for inhibition of chymotrypsin activity of proteasome beta5 subunit in Leishmania donovani amastigotes infected in human THP-1 cells in NMRI mouse blood at 10 mg/kg, po by UPLC-MS/MS analysis. The note with it: in vivo. In kind it is organism-based. In short, it runs like this: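 Mice received a single 10 mg/kg oral dose, with a separate 3 mg/kg iv arm in the same PK study. Blood levels were followed over time, and time above the EC90 threshold was taken from the oral blood profile.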

A short description of series [7]: Genotoxicity against Salmonella typhimurium by Ames test. In kind it is toxicity. The following applies: salmonella enterica subsp. enterica serovar typhimurium. A general note: The Ames test detects mutagens through reverse mutation in bacteria.
The nature of series [8]: Metabolic stability of the compound in human plasma assessed as parent compound remaining measured after 3 hrs. In kind it is ADME, cell-free. The note with it: read-out: Stability.
Series [9] can be described thus: Time during which drug concentration exceeds EC90 for inhibition of chymotrypsin activity of proteasome beta5 subunit in Leishmania donovani amastigotes infected in human THP-1 cells in NMRI mouse blood at 50 mg/kg, po by UPLC-MS/MS analysis. In kind it is organism-based. The following applies: in vivo. Summed up:
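Not measured directly. Time above EC90 at 50 mg/kg po was projected from the 10 mg/kg oral mouse blood profile, assuming exposure rises linearly with dose.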

A short description of series [10]: Kinetic aqueous solubility of the compound by CLND method. In kind it is physicochemical. The following applies: buffer; read-out: Kinetic_solubility.
Series [11] deals with Leishmania donovani. As to the kind of experiment: Antileishmanial activity against amastigote stage of Leishmania donovani MHOM/ET/67/HU3 infected in BALB/c mouse assessed as reduction in parasitemia at 25 mg/kg, po bid for 10 days. In kind it is functional, organism-based. The note with it: time 10.0 day.
For series [12], the system named is Leishmania donovani. As to the kind of experiment: Antileishmanial activity against amastigote stage of Leishmania donovani MHOM/ET/67/HU3 infected in po dosed BALB/c mouse assessed as reduction in parasitemia administered twice a day for 10 days. In kind it is functional. The note with it: MHOM/ET/67/HU3, 240 h, time 10 day.

The compound `O=C1CN(c2cnc3nc(-c4cc(NC(=O)N5CCCC5)ccc4F)ccn23)CCN1` had an EC50 in [1] of over 50.1 µM.

Compound `O=C(Nc1ccc(F)c(-c2cn3ncc(N4CCOCC4)cc3n2)c1)N1CCCC1` showed an EC50 in [1] of over 50.1 µM.

`O=C(Nc1ccc(F)c(-c2nc3cc(N4CCOCC4)cnn3n2)c1)N1CCCC1`: the EC50 in series [1] was over 50.1 µM; in [4], 0.794 µM. In addition, in [2], the CLH was 0.7 mL/min/g. The compound also yielded a solubility at 4 h in series [3] of 182 µM (≈ 74.9 µg/mL).

As for `O=C(Nc1cccc(-c2nc3ncccc3o2)c1)c1ccco1`, the EC50 in [1] is over 50.1 µM; in series [4] it was 6.31 µM. This compound also had a CLH in series [2] of 24 mL/min/g.

In turn, `O=C(Nc1cccc(-c2cn3cc(N4CCOCC4)cnc3n2)n1)N1CCCC1` had an EC50 in [1] of over 50.1 µM. The compound further showed a CLH in series [2] of under 0.5 mL/min/g.

On to `O=C(Nc1cncc(-c2cn3cc(N4CCOCC4)cnc3n2)n1)N1CCCC1`, for which, in [1], the EC50 is over 50.1 µM. Besides, the CLH in [2] is under 0.5 mL/min/g.

In the case of `O=C(Nc1cccc(-c2cc3cc(-c4ccccc4)cnc3[nH]2)c1)N1CCCC1`, in series [1], the EC50 is over 50.1 µM.

In [1], `O=C(Nc1cnnc(-c2cn3cc(N4CCOCC4)cnc3n2)c1)N1CCCC1` gave an EC50 of over 50.1 µM. The compound further returned a CLH in series [2] of under 0.5 mL/min/g.

`O=C(Nc1ccc(F)c(-c2cn3cc(N4CCOCC4)cnc3n2)c1)N1CCCC1`: the pEC90 in the series with THP-1 came to 5.7. For the same compound, the remaining at 3 h in series [5] and in [8] was 100% each time. Besides, the EC50 in series [1] was over 50.1 µM; in series [4], 0.631 µM. The CLH in series [2] is under 0.5 mL/min/g. Moreover, the entries for the “T>EC90” value in series [6] and in series [9] were 2 h and over 6 h, respectively. In series [3], this compound yielded a solubility at 4 h of 15 µM (≈ 6.16 µg/mL). In [7], the Activity result is “Toxic”.

The compound `CC(=O)N1CCN(c2cnc3nc(-c4cc(NC(=O)N5CCCC5)ccc4F)ccn23)CC1` had an EC50 in series [1] of over 50.1 µM.

For the compound `C[C@@H]1CN(c2cnc3nc(-c4cc(NC(=O)N5CCCC5)ccc4F)ccn23)CCO1`, the CLH in [2] came to 1.8 mL/min/g. The compound further registered a solubility at 4 h in [3] of 1580 µM (≈ 670 µg/mL). For the same compound, the EC50 in [4] is 1 µM. Besides, the solubility kinetic in series [10] turned out to be 345 µM (≈ 146 µg/mL).

As to `COc1ccc(NC(=O)N2CCCC2)cc1-c1cn2cc(N3CCOCC3)cnc2n1`, the EC50 in series [1] was over 50.1 µM. This compound also registered a CLH in [2] of under 0.5 mL/min/g.

`O=C(Nc1cccc(-c2nc3ccccc3o2)c1)c1ccco1` had an EC50 in series [1] of over 50.1 µM. Moreover, the Activity result in series [7] is “Toxic”.

Consider `O=C(Nc1ccc(F)c(-c2cn3nc(N4CCOCC4)cnc3n2)c1)N1CCCC1`, for which the concentration in solution in series [3] (solubility at 4 h) was 32 µM (≈ 13.2 µg/mL). Besides, in series [7], the Activity entry was “Toxic”.

Turning to `O=C(Nc1ccc(F)c(-c2cnn3c(-c4ccccc4)cnc3n2)c1)N1CCCC1`, the EC50 is over 50.1 µM in series [1] and 1.26 µM in [4]. Also, the CLH in series [2] worked out at 3.3 mL/min/g. The concentration in solution in series [3] (solubility at 4 h) was 3 µM (≈ 1.21 µg/mL).

Take `O=C(Nc1cc(-c2cn3cc(N4CCOCC4)cnc3n2)ncn1)N1CCCC1`: in series [1], the EC50 was over 50.1 µM. The compound also gave a CLH in [2] of under 0.5 mL/min/g.

Take `Cn1c(-c2cc(NC(=O)N3CCCC3)ccc2F)cc2cc(N3CCOCC3)cnc21`: the EC50 in series [1] was over 50.1 µM.

Consider `O=C(Nc1nccc(-c2cn3cc(N4CCOCC4)cnc3n2)n1)N1CCCC1`, for which the EC50 in series [1] was over 50.1 µM. In [2], this compound showed a CLH of under 0.5 mL/min/g. The compound further returned a solubility in series [3] (simulated gi fluid, pH 6.5, 4 h) of over 2500 µM.

As for `O=C(Nc1ccc(F)c(-c2nc3ncc(N4CCOCC4)cn3n2)c1)N1CCCC1`, the CLH in [2] was under 0.5 mL/min/g.

For `O=C(Nc1ccc(F)c(-c2ccn3c(N4CCOCC4)cnc3n2)c1)N1CCCC1` [GSK-3494245], the EC50 was at least 63.1 µM in [1] and 1.58 µM in series [4]. For the same compound, in series [2], the CLH stood at 0.8 mL/min/g. The same compound gave a solubility at 4 h in [3] of 440 µM (≈ 181 µg/mL). Besides, the Activity result in series [7] is “Non-Toxic”. For the same compound, the outcome in the series with Leishmania donovani [11] was Active. Further, the ED90 in the series with Leishmania donovani [12] came to 16 mg/kg. Besides, the ED99 in the series on Leishmania donovani [12] came out at 30 mg/kg.

`O=C(Nc1ccc(F)c(-c2cc3nc(N4CCOCC4)cnc3[nH]2)c1)N1CCCC1` gave an EC50 in [1] of over 50.1 µM.

`O=C(Nc1cccc(-c2cc3cc(N4CCOCC4)nnc3o2)c1)N1CCCC1`: the EC50 in [1] was over 50.1 µM.

`C[C@H]1CN(c2cnc3nc(-c4cc(NC(=O)N5CCCC5)ccc4F)ccn23)CCO1`: the CLH in series [2] was 2.7 mL/min/g. In addition, in series [3], the solubility at 4 h worked out at 1320 µM (≈ 561 µg/mL). The EC50 in series [4] is 1.26 µM. The solubility kinetic in series [10] is at least 362 µM.

As to `O=C(Nc1ccc(F)c(-c2ccn3c(N4CCNCC4)cnc3n2)c1)N1CCCC1`, in series [1], the EC50 was over 50.1 µM. For the same compound, the CLH in series [2] is under 0.5 mL/min/g.

`O=C(Nc1cccc(-c2cc3ncc(-c4ccccc4)cn3n2)c1)N1CCCC1` had an EC50 in [1] of over 50.1 µM.

(Values after ChEMBL document CHEMBL5149983, “Scaffold-Hopping Strategy on a Series of Proteasome Inhibitors Led to a Preclinical Candidate for the Treatment of Visceral Leishmaniasis” (J Med Chem, 2021).)
